SENP1 inh: SENP1 (human) catalytic domain inhibition | Q9P0U3 | recombinant SENP1 catalytic domain, CyPet-SUMO1-YPet FRET cleavage | inhibition, % at 10 µM | actives 0.21% (n = 360,000) | AID 624204;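 active = inhibition at least 30% at 10 µM, raw YFP signal under a set limit, fluorescence ratio 0.5 to 1.5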;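 note: 0% = enzyme with DMSO and 100% = no enzyme wells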
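Test system: hSENP1 catalytic domain, recombinant; Amount: 20 pM final SENP1 enzyme; Medium: Tris pH 8 buffer plus EDTA, NaCl, BME, BSA, NP40, catalase; Schedule: 50 min enzyme reaction, room temperature, light-protected; Technique: FRET fluorescence in CFP and YFP emission channels; Controls: no-enzyme wells low, DMSO-plus-enzyme wells high control.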
SENP8 block-1: blocks the human protease SENP8; purified SENP8, Z-RLRGG-aminoluciferin cleavage, luminescence; inhibition, % at 10 µM; actives 1.2% (n = 330,000); AID 2540; in the data active = inhibition above about 50%
SENP6 block: inhibitors of human SENP6 protease; Q9GZR1; Recombinant SENP6 catalytic domain, aminoluciferin luminescence; inhibition, % at 10 µM; actives 1.8% (n = 330,000);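 active = inhibition above about 50% at the single tested dose, limit read from the data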;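 note: plate controls were DMSO wells with enzyme for no effect and DMSO wells lacking enzyme for full effect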
Target sequence (Q9GZR1 628-1112 limits assumed): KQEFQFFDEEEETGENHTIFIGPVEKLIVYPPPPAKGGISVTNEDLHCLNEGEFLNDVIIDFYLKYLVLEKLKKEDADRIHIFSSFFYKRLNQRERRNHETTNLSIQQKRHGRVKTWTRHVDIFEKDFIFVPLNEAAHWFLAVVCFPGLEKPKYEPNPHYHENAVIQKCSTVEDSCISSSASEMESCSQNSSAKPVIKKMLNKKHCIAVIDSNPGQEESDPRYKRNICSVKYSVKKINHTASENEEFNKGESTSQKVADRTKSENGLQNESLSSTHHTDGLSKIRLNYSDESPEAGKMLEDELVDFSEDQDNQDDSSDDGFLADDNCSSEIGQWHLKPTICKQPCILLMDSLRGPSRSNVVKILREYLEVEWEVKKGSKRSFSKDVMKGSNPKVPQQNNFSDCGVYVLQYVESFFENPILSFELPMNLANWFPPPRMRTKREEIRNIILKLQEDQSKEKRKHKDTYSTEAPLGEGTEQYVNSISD
SENP7 block: inhibitors of human SENP7 protease; recombinant SENP7, Z-RLRGG-aminoluciferin luminescence, 40 min; inhibition, % at 5 µM; actives 1.5% (n = 330,000); AID 434973;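 active = inhibition above about 50% at the single test dose, limit read from the data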;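 note: plate controls were DMSO with enzyme for no effect and no enzyme buffer wells for full effect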
Apaf-1 inh: blocks human Apaf-1 apoptosome activity; inhibition, % at 20 µM; actives 0.71% (n = 330,000); AID 489030; reconstituted apoptosome caspase-3 activity, DEVD-Rh110 fluorescence; O14727; active = inhibition of at least 40% at 20 µM;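 note: plate controls were DMSO wells for no effect and DEVD-CHO caspase inhibitor wells for full effect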
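System: Apoptosome proteins | Medium: Hepes pH 7.5 with detergent and BSA | Also added: Cytochrome c trigger plus (Z-DEVD)2-Rh110 caspase-3 substrate | Incubation: 30 min compound preincubation, 50 min activation, room temperature | Detection: Rhodamine 110 fluorescence at Ex 480/Em 540 nm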
SENP8 block-2: inhibitors of human SENP8 protease; Q96LD8; inhibition, % at 20 µM; actives 0.64% (n = 360,000); recombinant SENP8, Nedd8 substrate fluorescence; in the data active = inhibition mostly above about 40%, no sharp cut-off; inactive = mostly below about 27%
SENP8 confirm: human SENP8 inhibition, confirmed. shares compounds with SENP7 block. Recombinant SENP8, Z-RLRGG-aminoluciferin luminescence, 60 min. inhibition, % at 12.5 µM. actives 40% (n = 6,200). AID 488912;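 active = mean inhibition across replicates above about 50%, limit read from the data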
SENP6 conf: confirmation of human SENP6 protease inhibitors; shares compounds with SENP7 block; actives 58% (n = 6,200); inhibition, % at 12.5 µM; recombinant SENP6, Z-RLRGG-aminoluciferin luminescence; AID 488915
SENP7 conf: human SENP7 inhibition, confirmed; shares compounds with SENP7 block; recombinant SENP7, Z-RLRGG-aminoluciferin luminescence, 40 min; inhibition, % at 12.5 µM; actives 69% (n = 6,200); AID 488917
Casp3 select: selectivity test for SENP inhibitors: human caspase-3 inhibition | actives 60% (n = 6,200) | shares compounds with SENP7 block | inhibition, % at 12.5 µM | purified caspase-3, Z-DEVD-aminoluciferin luminescence, 60 min | AID 488918;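 active = mean inhibition above about 50%, limit read from the data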;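 note: plate controls were enzyme with DMSO for no effect and wells without caspase-3 for full effect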
Target sequence (P42574 28-227 limits assumed): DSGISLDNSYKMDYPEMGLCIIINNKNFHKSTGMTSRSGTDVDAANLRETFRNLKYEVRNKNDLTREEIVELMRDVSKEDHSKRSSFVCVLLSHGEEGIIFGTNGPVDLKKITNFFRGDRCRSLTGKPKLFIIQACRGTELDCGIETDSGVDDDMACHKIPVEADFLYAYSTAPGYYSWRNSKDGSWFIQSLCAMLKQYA
Luc interf: counter-screen for SENP inhibitors: luminescence interference | shares compounds with SENP7 block | Pre-incubated SENP8/Z-RLRGG-aminoluciferin, luciferase luminescence interference | inhibition, % at 12.5 µM | actives 39% (n = 6,200) | AID 488919;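 active = mean inhibition above about 50% when retested at one dose, limit read from the data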;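 note: plate controls were DMSO wells with completed reaction for no effect and substrate without enzyme for full effect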
An asterisk follows results filed as active; i = inactive; · = no result shown. Only some compounds are listed: those with a hit (about 2.9% of all), similar ones and a draw of the others.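 Rule for the calls, unless noted: active = mean inhibition above about 50% in the one-dose retest (limit read from the data); inactive = the rest.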

SMILES	SENP1 inh	SENP8 block-1	SENP6 block	SENP7 block	Apaf-1 inh	SENP8 block-2	SENP8 confirm	SENP6 conf	SENP7 conf	Casp3 select	Luc interf
O=C(c1ccc(CS(=O)Cc2ccc(Cl)cc2)o1)N1CCN(C2CCCCC2)CC1 (centres undefined)	0	·	·	·	·	11	·	·	·	·	·
CCOC(=O)c1sc(N2N=C(C)C(N=Nc3cccc(C)c3)C2=O)nc1C (centres undefined)	-2	0	-6	3	8	17	·	·	·	·	·
COc1ccc(-c2nnn(-c3cc(Cl)cc(Cl)c3)c2N)cc1	4	3	11	11	6	24	·	·	·	·	·
COC(=O)c1sc(NC(=O)c2ccncc2)nc1C	2	86*	90*	94*	-10	9	80*	91*	100*	97*	49
CN(C)c1ccc(/C=N/N=C/c2ccccc2O)cc1	-27	84*	86*	97*	-22	-26	47	58*	61*	59*	34
Cc1occc1C(=O)Nc1ccc2c(c1)OCO2	-1	54*	84*	80*	4	22	64*	63*	89*	90*	74*
C#Cc1ccc2c(c1)COc1c3ccccc3nn1-2	4	93*	96*	72*	9	-2	76*	96*	101*	92*	52*
Fc1ccccc1N=C1NN=C(c2ccccc2)CS1	-2	11	-19	0	18	-28	·	·	·	·	·
CCN(CC)c1ccc(NC(=O)Nc2ccc(C(C)=O)cc2)cc1	2	-3	30	-2	10	10	·	·	·	·	·
Cc1ccc(-c2nnc(COC(=O)c3cccs3)o2)cc1	0	71*	78*	72*	14	-2	80*	78*	94*	78*	69*
CC1=C(O)c2ccccc2C(=O)C1=O	5	·	·	·	·	1	·	·	·	·	·
O=C(Cn1cnc2c(OCc3ccccc3)ncnc21)NCCc1c[nH]c2ccccc12	1	3	26	7	4	12	·	·	·	·	·
O=C(Nc1nc2ccsc2c(=O)s1)c1ccc(F)cc1Cl	-6	86*	89*	98*	-10	-104	44	52*	45	52*	4
Cc1cc(C(=O)COC(=O)c2ccccc2NCCO)c(C)n1CC1CCCO1 (centres undefined)	-4	36	42	5	18	-488	·	·	·	·	·
COc1cc2[nH]c(C)c(-c3ccccc3)c(=O)c2cc1Cl	4	·	·	·	·	5	·	·	·	·	·
Cc1ccc(NC(=O)c2cccs2)cc1	3	23	40	53*	-21	5	34	38	75*	65*	52*
CC(=O)Nc1ccc(C(=O)Nc2ccc3c(c2)OCCO3)cc1	0	-9	5	1	0	11	·	·	·	·	·
Cc1ccc(-n2c(SCC(=O)NC3CCS(=O)(=O)C3)nc3ccccc3c2=O)c(C)c1 (centres undefined)	1	·	·	·	·	2	·	·	·	·	·
O=C(Nc1nnc(-c2ccc(Cl)cc2)o1)C1CCCCC1	-1	6	3	-6	6	-75	·	·	·	·	·
O=c1oc2ccccc2cc1-c1nc(-c2ccccc2)no1	14	57*	38	82*	6	i	11	28	29	25	-3
CC1(C)CSC(C)(C)C(=O)N1	3	·	·	·	·	15	·	·	·	·	·
CN(c1ccccc1)S(=O)(=O)c1cccc(NC(=O)CCNC(=O)c2ccco2)c1	1	·	·	·	·	6	·	·	·	·	·
O=C(Nc1cccc(F)c1)Nc1cnccn1	1	-12	-3	3	5	2	·	·	·	·	·
COc1ccc(C(=O)Nc2cccc(NC(=O)c3ccc(OC)c(OC)c3)n2)cc1OC	0	-14	-3	-18	12	-3	·	·	·	·	·
C/C=C(\C)C(=O)NCCN1C2=NC[C@@H](Cc3ccccc3)N2C[C@H]1Cc1ccc(O)cc1	0	0	-5	10	13	19	·	·	·	·	·
SMILES	SENP1 inh	SENP8 block-1	SENP6 block	SENP7 block	Apaf-1 inh	SENP8 block-2	SENP8 confirm	SENP6 conf	SENP7 conf	Casp3 select	Luc interf
Cc1cccc(/C=N/Nc2nncc3ccccc23)c1	1	90*	92*	96*	9	5	74*	94*	102*	94*	13
COc1ccc(C2c3[nH]c4ccccc4c3C[C@H]3C(=O)N(c4ccccc4C(=O)N4CCC[C@@H]4C(=O)O)C(=O)N23)cc1 (some centres undefined)	-31	-7	-9	13	1	23	·	·	·	·	·
O=C1CC(O)(C(F)(F)F)Oc2c1ccc1ccccc21 (centres undefined)	-4	77*	82*	54*	0	-270	86*	84*	96*	81*	86*
CC1(C(=O)NS(=O)(=O)c2cccc(C#N)c2)CCN1C(=O)c1ccc(C2CCCCC2)cc1 (centres undefined)	-1	·	·	·	·	11	·	·	·	·	·
Cc1cccc(N/C=C/C(=O)c2cccs2)c1C	-30	95*	95*	94*	3	-22	11	99*	102*	95*	95*
CC(=O)N(C)c1ccc(NC(=S)Nc2ccccc2)cc1	0	-2	-7	5	3	13	·	·	·	·	·
CCOC(=O)C1(C)CCCN(C(=O)c2ccc(C)c(F)c2)C1 (centres undefined)	2	·	·	·	·	17	·	·	·	·	·
CCCOc1cccn2c(N(C)C(=O)c3ccccc3F)c(CC)nc12	-1	·	·	·	·	12	·	·	·	·	·
Cc1cc(C)n(CCc2nc(-c3ccc(-c4ccccc4)cc3)cs2)n1	1	19	83*	80*	0	4	27	50	68*	36	21
O=C(Cc1ccc(F)cc1)OCC(=O)N1CCN(S(=O)(=O)c2ccc(Cl)cc2)CC1	1	-7	3	-3	6	9	·	·	·	·	·
COc1ncccc1-c1nnn(-c2ccc(C)cc2)n1	2	70*	78*	80*	17	-12	78*	81*	96*	82*	79*
CC(=O)Nc1cccc(OCC(=O)Nc2sccc2C(N)=O)c1	-6	48	68*	67*	-31	4	40	48	86*	73*	28

Screening data deposited in PubChem BioAssay by Sanford-Burnham Center for Chemical Genomics.
